Results reported in paper PMC3787807 (Journal of Natural Products, 2013).

Assays:
[1] = target: TgACTI (T. gondii actin) (Toxoplasma gondii, UniProt P53476); assay: Ninety-degree light scattering of TgACTI polymerization; type: biochemical; settings: 5 μM TgACTI in F-buffer, compounds at 0.25, 1 or 2 μM, 9000 s
Summary of the method: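 Baculovirus-expressed N-His TgACTI was Ni-NTA purified, dialysed into G buffer (pH 8.0, 0.2 mM ATP) and spun at 100000g to remove aggregates. It was held at 5 μM in G buffer at 21 °C, with ex/em 310 nm. After a steady baseline, 10× F buffer (500 mM KCl, 20 mM MgCl2, 10 mM ATP) went in at 1/10 volume with compound or DMSO control. Scatter counted for 9000 s.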

[2] = test system: T. gondii; assay: Inhibition of T. gondii proliferation; type: cell-based, Toxoplasma gondii; settings: T. gondii growth on HFF monolayers
Summary of the method: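 β-gal-expressing parasites preincubated 30 min with compound dilutions in DMEM/10% FBS/gentamicin with 0.2% DMSO, then seeded at 500/well onto confluent HFF. Compound kept continuously or washed out after 2 or 48 h. After 72 h at 37 °C, 5% CO2, cells lysed and given chlorophenol red-β-D-galactopyranoside substrate. A570 normalised to untreated. EC50 from variable-slope log(inhibitor)–response fits, three experiments (n = 4 replicates).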

[3] = test system: human cells; settings: read-out: EC50, growth inhibition of human cells; cited from earlier work

Sequence of TgACTI (T. gondii actin) (P53476 whole entry): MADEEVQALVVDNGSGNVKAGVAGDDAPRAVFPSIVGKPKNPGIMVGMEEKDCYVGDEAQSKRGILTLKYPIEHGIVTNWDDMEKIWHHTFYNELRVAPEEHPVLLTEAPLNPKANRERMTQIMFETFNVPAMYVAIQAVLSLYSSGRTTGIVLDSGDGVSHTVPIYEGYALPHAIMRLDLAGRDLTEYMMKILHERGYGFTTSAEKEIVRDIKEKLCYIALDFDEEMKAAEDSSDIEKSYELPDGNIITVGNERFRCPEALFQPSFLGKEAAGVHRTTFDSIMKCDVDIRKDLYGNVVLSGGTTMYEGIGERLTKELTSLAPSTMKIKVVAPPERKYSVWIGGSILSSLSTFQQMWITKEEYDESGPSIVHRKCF

Structure (SMILES)	TgACTI polymerization (light scattering) [1]	activity against the parasite (in words) [2]	EC50 [3] [µM]
CO[C@@H]1C(=O)O[C@H](C)[C@H](C)/C=C(\C)C[C@H](C)C(=O)N[C@@H](C)C(=O)N(C)[C@H](Cc2c[nH]c3ccccc23)C(=O)N[C@H]1c1ccccc1 [2a, synthetic chondramide A]	promote actin polymerization	–	–
CO[C@@H]1C(=O)O[C@H](C)[C@H](C)/C=C(\C)C[C@H](C)C(=O)N[C@@H](C)C(=O)N(C)[C@H](Cc2c[nH]c3ccccc23)C(=O)N[C@H]1c1ccc(C(N)=O)cc1 [2k]	–	eliminated activity against the parasite	~1.4
C/C1=C\[C@H](C)C[C@H](C)OC(=O)C[C@H](c2ccc(O)cc2)NC(=O)[C@@H](Cc2c(Br)[nH]c3ccccc23)N(C)C(=O)[C@H](C)NC(=O)[C@@H](C)C1 [compound 1, Jasplakinolide, reference compound]	promote actin polymerization	–	–
CO[C@@H]1C(=O)O[C@H](C)[C@H](C)/C=C(\C)C[C@H](C)C(=O)N[C@@H](C)C(=O)N(C)[C@H](Cc2c[nH]c3ccccc23)C(=O)N[C@H]1c1ccc(O)cc1 [compound 2, chondramide A]	promote actin polymerization	–	–
